# ChEMBL document CHEMBL1149561, “Synthesis of benzothiazole semicarbazones as novel anticonvulsants--the role of hydrophobic domain” (Bioorg Med Chem Lett, 2007)
# Columns and labels:
# [1] = system: Mus musculus; assay: Anticonvulsant activity in swiss Albino mouse at 30 mg/kg after 4 hrs by MES screen test; assay type: functional
# Summary of the method: (§1)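 Swiss albino mice (25–30 g) given 30 mg/kg i.p. Maximal electroshock (MES) seizure test run 0.5 and 4 h after dosing. Activity read out as % of animals protected. Phenytoin at 30 mg/kg i.p. served as standard.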
# [2] = system: Mus musculus; assay: Anticonvulsant activity in Swiss Albino mouse at 30 mg/kg after 0.5 hrs by MES screen test; assay type: functional; summary of the method: as §1
# [3] = Lipophilicity, log P of the compound; assay type: physicochemical; details: octanol/water
# [4] = system: Mus musculus; assay: Neurotoxicity in Swiss Albino mouse at 30 mg/kg after 4 hrs by rotarod test; assay type: toxicity, organism-based; parameters: dose 30 mg/kg; details: in vivo
# Summary of the method: (§2)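 Swiss albino mice received 30 mg/kg i.p. Motor impairment scored on the rotarod 0.5 and 4 h after dosing. Results given as number of animals showing toxicity over number tested.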
# [5] = system: Mus musculus; assay: Neurotoxicity in Swiss Albino mouse at 30 mg/kg after 0.5 hrs by rotarod test; assay type: toxicity, organism-based; parameters: dose 30 mg/kg; details: in vivo; summary of the method: as §2
logP [3],Structure (SMILES),Activity [1] [%],Activity [2] [%],Activity [4],Activity [5]
,C/C(=N\NC(=O)Nc1nc2ccc(C)cc2s1)c1ccccc1,33.3,33.3,,
3.12,C/C(=N\NC(=O)Nc1nc2ccc(Cl)cc2s1)c1ccccc1,83.3,100,Not Active,Not Active
,COc1ccc(/C(C)=N/NC(=O)Nc2nc3ccc(C)cc3s2)cc1,83.3,83.3,Not Active,Not Active
,COc1ccc(/C(C)=N/NC(=O)Nc2nc3ccc(OC)cc3s2)cc1,83.3,83.3,Not Active,Not Active
,COc1ccc2nc(NC(=O)NN=C(c3ccccc3)c3ccccc3)sc2c1,100,100,Not Active,Not Active
,O=C(NN=C(c1ccccc1)c1ccccc1)Nc1nc2ccc(Cl)cc2s1,33.3,50,,
,COc1ccc2nc(NC(=O)N/N=C(\C)c3ccc(O)cc3)sc2c1,50,66.6,,
3.22,C/C(=N\NC(=O)Nc1nc2ccc(C)cc2s1)c1ccc([N+](=O)[O-])cc1,100,100,Not Active,Not Active
,C/C(=N\NC(=O)Nc1nc2ccc(Cl)cc2s1)c1ccc([N+](=O)[O-])cc1,33.3,33.3,,
,COc1ccc2nc(NC(=O)N/N=C(\C)c3ccc([N+](=O)[O-])cc3)sc2c1,100,100,Not Active,Not Active
,C/C(=N\NC(=O)Nc1nc2ccc(C)cc2s1)c1ccc(O)cc1,66.6,66.6,,
,COc1ccc(/C(C)=N/NC(=O)Nc2nc3ccc(Cl)cc3s2)cc1,66.6,66.6,,
,O=C1NC(=O)C(c2ccccc2)(c2ccccc2)N1 [PHENYTOIN],100,100,Not Active,Not Active
,COc1ccc2nc(NC(=O)N/N=C(\C)c3ccccc3)sc2c1,66.6,83.3,Not Active,Not Active
,C/C(=N\NC(=O)Nc1nc2ccc(Cl)cc2s1)c1ccc(O)cc1,50,50,,
,Cc1ccc2nc(NC(=O)NN=C(c3ccccc3)c3ccccc3)sc2c1,33.3,33.3,,
